Measurements as given in ChEMBL document CHEMBL1144594, “Synthesis and biological evaluation of 4-amino derivatives of benzimidazoquinoxaline, benzimidazoquinoline, and benzopyrazoloquinazoline as potent IKK inhibitors” (Bioorg Med Chem Lett, 2007).
Calls of active or inactive are those of the source. The rule behind the calls is not given here.

Experiments:
[1] = biological target: T1, Inhibitor of nuclear factor kappa-B kinase subunit alpha (Homo sapiens, UniProt O15111); assay: Inhibition of IKK1
T1 sequence (O15111 whole entry): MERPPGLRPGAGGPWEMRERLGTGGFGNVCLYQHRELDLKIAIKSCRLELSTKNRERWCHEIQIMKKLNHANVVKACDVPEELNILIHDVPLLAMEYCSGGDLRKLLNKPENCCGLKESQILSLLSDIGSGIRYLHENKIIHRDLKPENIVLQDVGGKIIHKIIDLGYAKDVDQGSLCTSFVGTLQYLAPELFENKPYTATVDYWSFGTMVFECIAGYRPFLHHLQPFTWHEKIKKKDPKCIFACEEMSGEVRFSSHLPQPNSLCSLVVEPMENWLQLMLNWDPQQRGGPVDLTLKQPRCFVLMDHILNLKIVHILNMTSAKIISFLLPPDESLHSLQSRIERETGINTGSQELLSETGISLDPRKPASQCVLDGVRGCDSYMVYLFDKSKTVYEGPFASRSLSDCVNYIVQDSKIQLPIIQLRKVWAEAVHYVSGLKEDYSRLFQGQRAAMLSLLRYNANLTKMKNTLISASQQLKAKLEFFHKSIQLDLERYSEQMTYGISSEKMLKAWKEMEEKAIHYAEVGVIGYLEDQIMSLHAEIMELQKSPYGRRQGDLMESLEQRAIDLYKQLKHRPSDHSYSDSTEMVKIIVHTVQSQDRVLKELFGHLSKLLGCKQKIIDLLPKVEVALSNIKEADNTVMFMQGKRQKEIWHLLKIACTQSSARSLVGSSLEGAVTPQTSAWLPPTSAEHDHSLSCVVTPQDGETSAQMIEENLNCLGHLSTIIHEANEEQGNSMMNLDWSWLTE
In short: (§1)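 Enzyme (IKK-2 or IKK-1, typically 0.5 µg/mL final) added at 30 °C to 50 µg/mL GST-IκBα substrate and 20 µM ATP. Read-out is GST-IκBα phosphorylation. IC50 is from a single experiment.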

[2] = biological target: T2, Inhibitor of nuclear factor kappa-B kinase subunit beta (Homo sapiens, UniProt O14920); assay: Inhibition of LPS-induced TNFalpha secretion in THP1 cells; format: functional, cell-based, THP-1
T2 sequence (O14920 whole entry): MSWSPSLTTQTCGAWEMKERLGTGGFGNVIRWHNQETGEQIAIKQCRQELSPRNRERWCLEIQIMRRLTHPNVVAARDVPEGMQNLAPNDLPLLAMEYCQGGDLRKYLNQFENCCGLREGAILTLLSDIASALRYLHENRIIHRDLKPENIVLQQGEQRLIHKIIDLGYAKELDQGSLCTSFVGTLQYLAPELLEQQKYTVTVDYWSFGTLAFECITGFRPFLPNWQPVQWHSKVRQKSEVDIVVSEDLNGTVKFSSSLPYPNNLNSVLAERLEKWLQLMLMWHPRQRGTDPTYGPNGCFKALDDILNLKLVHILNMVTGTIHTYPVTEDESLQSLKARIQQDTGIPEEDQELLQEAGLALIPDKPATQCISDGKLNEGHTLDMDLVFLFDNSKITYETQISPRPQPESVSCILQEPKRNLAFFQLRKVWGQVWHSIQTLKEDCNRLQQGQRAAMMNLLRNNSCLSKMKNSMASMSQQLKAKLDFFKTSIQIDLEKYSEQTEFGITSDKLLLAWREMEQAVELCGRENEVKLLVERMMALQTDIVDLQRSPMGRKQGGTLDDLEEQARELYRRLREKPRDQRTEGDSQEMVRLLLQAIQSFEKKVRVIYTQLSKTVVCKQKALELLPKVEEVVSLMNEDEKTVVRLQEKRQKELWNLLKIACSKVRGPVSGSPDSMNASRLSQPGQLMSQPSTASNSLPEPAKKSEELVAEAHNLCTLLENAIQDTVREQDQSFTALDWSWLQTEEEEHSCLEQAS

[3] = biological target: T2, Inhibitor of nuclear factor kappa-B kinase subunit beta; assay: Inhibition of IKK2; in short: as §1
Mus musculus [4] = assay: Reduction of LPS-induced serum TNFalpha levels in BALB/c mouse at 10 mg/kg, po relative to control; format: functional; design: scale not given: the % may be the effect or the level left
In short: (§2)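 Female BALB/c mice, 6–8 weeks old, got inhibitor in 0.2 mL aqueous solution by oral gavage. One hour later they were challenged ip with 1 µg E. coli O111:B4 LPS in 500 µL PBS. Serum was taken 90 min after challenge and TNF-α measured by EIA. Inhibition is relative to vehicle-only LPS-challenged controls.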

Homo sapiens = organism: Homo sapiens; assay: Selectivity for human IKK2 over human IKK1
Mus musculus [5] = assay: Reduction of LPS-induced serum TNFalpha levels in BALB/c mouse at 30 mg/kg, po relative to control; format: functional; design: scale not given: the % may be the effect or the level left; in short: as §2
Mus musculus [6] = assay: Reduction of LPS-induced serum TNFalpha levels in BALB/c mouse at 100 mg/kg, po relative to control; format: functional, organism-based; design: dose 100 mg/kg; in short: as §2
[7] = biological target: T3, Inhibitor of nuclear factor kappa-B kinase subunit epsilon (Homo sapiens) (UniProt Q14164); assay: Inhibition of IKKepsilon at 50 uM
T3 sequence (whole entry): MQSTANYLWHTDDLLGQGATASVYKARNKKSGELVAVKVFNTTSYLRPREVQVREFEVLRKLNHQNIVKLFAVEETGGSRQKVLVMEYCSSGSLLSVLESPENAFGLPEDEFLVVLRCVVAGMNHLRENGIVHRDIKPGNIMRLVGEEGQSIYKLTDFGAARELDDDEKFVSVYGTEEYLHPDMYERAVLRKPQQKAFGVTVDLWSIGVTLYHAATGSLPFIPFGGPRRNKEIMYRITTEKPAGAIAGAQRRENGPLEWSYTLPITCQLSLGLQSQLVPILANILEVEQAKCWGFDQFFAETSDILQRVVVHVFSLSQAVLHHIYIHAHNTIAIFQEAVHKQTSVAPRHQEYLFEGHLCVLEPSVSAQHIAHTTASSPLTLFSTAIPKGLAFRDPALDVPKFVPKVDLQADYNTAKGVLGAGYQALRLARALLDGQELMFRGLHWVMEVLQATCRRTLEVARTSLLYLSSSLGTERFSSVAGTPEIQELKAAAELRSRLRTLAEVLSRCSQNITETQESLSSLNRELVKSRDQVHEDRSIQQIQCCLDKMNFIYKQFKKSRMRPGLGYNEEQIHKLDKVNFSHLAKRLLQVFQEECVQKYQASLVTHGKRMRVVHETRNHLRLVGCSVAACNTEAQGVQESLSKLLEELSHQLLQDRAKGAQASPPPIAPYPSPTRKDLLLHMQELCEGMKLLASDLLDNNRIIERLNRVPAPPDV

[8] = biological target: Tyrosine-protein kinase Lck (Homo sapiens) (UniProt P06239); assay: Inhibition of LCK at 50 uM
[9] = biological target: T4, Tyrosine-protein kinase ITK/TSK (Homo sapiens) (UniProt Q08881); assay: Inhibition of EMT at 50 uM
T4 sequence (whole entry): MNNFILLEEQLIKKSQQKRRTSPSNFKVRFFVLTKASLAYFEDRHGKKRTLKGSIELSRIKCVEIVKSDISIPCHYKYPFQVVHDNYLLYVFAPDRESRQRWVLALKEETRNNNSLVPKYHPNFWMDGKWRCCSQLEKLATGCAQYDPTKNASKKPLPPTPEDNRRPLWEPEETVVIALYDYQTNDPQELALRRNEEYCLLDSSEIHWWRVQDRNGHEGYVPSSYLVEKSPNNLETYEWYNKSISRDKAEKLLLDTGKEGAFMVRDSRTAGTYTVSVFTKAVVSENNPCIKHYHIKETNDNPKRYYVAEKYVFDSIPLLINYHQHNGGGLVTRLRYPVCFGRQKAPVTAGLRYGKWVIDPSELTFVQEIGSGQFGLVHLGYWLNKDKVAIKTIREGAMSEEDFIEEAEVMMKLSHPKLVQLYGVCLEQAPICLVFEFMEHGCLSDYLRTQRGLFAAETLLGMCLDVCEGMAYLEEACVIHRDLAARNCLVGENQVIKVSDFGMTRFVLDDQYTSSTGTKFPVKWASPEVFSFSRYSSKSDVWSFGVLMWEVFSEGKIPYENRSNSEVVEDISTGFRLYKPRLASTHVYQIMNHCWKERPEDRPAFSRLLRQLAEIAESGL

Sequence of Tyrosine-protein kinase Lck (Homo sapiens) (P06239 2-509 limits assumed): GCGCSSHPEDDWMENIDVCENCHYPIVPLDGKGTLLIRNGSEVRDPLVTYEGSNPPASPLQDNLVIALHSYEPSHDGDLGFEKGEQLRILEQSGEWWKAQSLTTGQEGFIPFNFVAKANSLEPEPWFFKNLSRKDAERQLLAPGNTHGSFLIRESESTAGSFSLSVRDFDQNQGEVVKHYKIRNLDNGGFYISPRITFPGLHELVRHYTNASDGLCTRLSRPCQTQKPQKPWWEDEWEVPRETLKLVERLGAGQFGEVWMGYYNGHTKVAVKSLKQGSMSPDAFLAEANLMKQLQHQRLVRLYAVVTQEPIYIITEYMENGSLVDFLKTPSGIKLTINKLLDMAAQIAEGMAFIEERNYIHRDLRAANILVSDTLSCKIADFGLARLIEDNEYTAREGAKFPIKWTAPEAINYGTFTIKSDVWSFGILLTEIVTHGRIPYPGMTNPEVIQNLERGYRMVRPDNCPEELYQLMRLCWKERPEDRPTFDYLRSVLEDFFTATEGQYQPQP

SMILES | IC50 [1] | IC50 [2] | IC50 [3] | other results
CNc1nc2cc3ccccc3cc2c2c(C)cnn12 |  | 8300 nM | 11 nM | 
Cc1ccc2nc(NCCN)c3ncc(C)n3c2c1.Cl |  |  |  | Activity (Mus musculus [5]): 50%; Activity (Mus musculus [6]): Active
Cn1cnc2c(NCCN)nc3cc4ccccc4cc3c21 | 1600 nM | 5900 nM | 58 nM | 
Cc1cnc2c(NCCO)nc3cc4ccccc4cc3n12 | 870 nM | 1400 nM | 18 nM | Ratio IC50 (Homo sapiens): 48
CNCCNc1nc2cc3ccccc3cc2c2c(C)cnn12 |  | 1500 nM | 35 nM | 
CNCCNc1nc2cc3ccccc3cc2n2c(C)cnc12 | 390 nM | 1000 nM | 23 nM | Activity (Mus musculus [6]): Active; Activity [7]: inactive; Activity [8]: inactive; Activity [9]: inactive

The next lines start with results.

IC50 [1] | IC50 [2] | IC50 [3] | SMILES | other results
990 nM | 950 nM |  | CNc1nc2cc3ccccc3cc2c2c1ncn2C | 
 | 340 nM | 18 nM | CNc1nc2cc3ccccc3cc2n2c(C)cnc12 | Activity (Mus musculus [4]): 50%; Ratio IC50 (Homo sapiens): 13
 | 600 nM | 46 nM | Cc1cnc2c(NCCN3CCCCC3)nc3cc4ccccc4cc3n12 | 
